What was measured:
[1] = target: T1, Geranylgeranyl transferase type I (Homo sapiens, UniProt P49354+P53609); test: Concentration required to inhibit recombinant human geranylgeranyl transferase type I (GGTase-I) catalyzed incorporation of [3H]GGPP to the C-terminus of human K-Ras.; type: protein-complex assay
In short: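 Human GGTase-I transferring [3H]GGPP onto a biotinylated peptide matching the human K-Ras C-terminus. IC50 is the concentration giving 50% inhibition of incorporation. For the GGPP-competition check, IC50 was also determined at 20, 100 and 500 nM GGPP. Data with n > 2 are given as mean ± SEM.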

[2] = target: T2, Protein farnesyltransferase (Homo sapiens, UniProt P49354+P49356); test: Concentration required to inhibit recombinant human farnesyltransferase (FTase) catalyzed incorporation of [3H]FPP into recombinant Ras-CVIM.; type: protein-complex assay
[3] = target: T1, Geranylgeranyl transferase type I; test: Inhibition of Rap1a protein geranylgeranylation in human PSN1 cells; type: functional, cell-based
In short: (§1)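 PSN-1 pancreatic carcinoma cells were exposed to inhibitor for 24 h. Lysates were run on SDS-PAGE and Western blotted with antibodies to hDJ2, Rap1a or K-Ras. Unprocessed and prenylated forms were told apart by their different electrophoretic mobility.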

[4] = target: Protein farnesyl/geranylgeranyl transferase (Homo sapiens, UniProt P49354+P49356+P53609); test: Inhibition of K-Ras processing, farnesylation and/or geranylgeranylation in human PSN1 cells; type: functional, cell-based; in short: as §1
[5] = target: T2, Protein farnesyltransferase; test: Inhibition of hDJ2 protein farnesylation; type: functional; in short: as §1

SMILES	IC50 [1]	IC50 [2]	EC50 [3]	EC50 [4]	EC50 [5]
CCC[C@@]1(c2cccc(Oc3cc([C@](C)(N)c4cncn4C)ccc3C#N)c2)CCCCN(C)C1=O	2.9 nM	0.46 nM	220 nM	100 nM	0.9 nM
CCC1(c2cccc(Oc3cc(C(C)(N)c4cncn4C)ccc3C#N)c2)CCCCN(C)C1=O (stereo unspecified)	5.1 nM	0.38 nM	–	–	–
CN1CCCC[C@@](CCC(F)(F)F)(c2cccc(Oc3cc([C@](C)(N)c4cncn4C)ccc3C#N)c2)C1=O	2.5 nM	0.19 nM	47 nM	207 nM	3.1 nM
CN1CCCC[C@@](CCC2CC2)(c2cccc(Oc3cc([C@](C)(N)c4cncn4C)ccc3C#N)c2)C1=O	0.81 nM	0.18 nM	> 1000 nM	1290 nM	11 nM
N#Cc1ccc(Cn2ccnc2)cc1Oc1cccc(C2CCCCNC2=O)c1 (stereo unspecified)	1200 nM	41 nM	–	–	–
CCCC[C@@]1(c2cccc(Oc3cc([C@](C)(N)c4cncn4C)ccc3C#N)c2)CCCCN(C)C1=O	1.4 nM	0.12 nM	250 nM	320 nM	4 nM
CC[C@]1(c2cccc(Oc3cc([C@@](C)(N)c4cncn4C)ccc3C#N)c2)CCCCN(C)C1=O	54 nM	7.6 nM	3200 nM	8000 nM	120 nM
CN1CCCC[C@@H](c2cccc(Oc3cc([C@](C)(N)c4cncn4C)ccc3C#N)c2)C1=O	92 nM	11 nM	–	–	–
CC[C@@]1(c2cccc(Oc3cc([C@](C)(N)c4cncn4C)ccc3C#N)c2)CCCCN(C)C1=O	3.6 nM	–	470 nM	340 nM	2.1 nM
CN1CCCC[C@@](C)(c2cccc(Oc3cc([C@](C)(N)c4cncn4C)ccc3C#N)c2)C1=O	30 nM	0.41 nM	3990 nM	3730 nM	26 nM
CCC1(c2cccc(Oc3cc(C(C)(O)c4cncn4C)ccc3C#N)c2)CCCCN(C)C1=O (stereo unspecified)	13 nM	1.2 nM	–	–	–
CC[C@@]1(c2cccc(Oc3cc([C@@](C)(N)c4cncn4C)ccc3C#N)c2)CCCCN(C)C1=O (stereo in doubt)	13 nM	0.36 nM	140 nM	230 nM	6 nM
CN1CCCC[C@@](CC2CC2)(c2cccc(Oc3cc([C@](C)(N)c4cncn4C)ccc3C#N)c2)C1=O	2.1 nM	0.3 nM	87 nM	220 nM	1.5 nM
CC[C@]1(c2cccc(Oc3cc([C@](C)(N)c4cncn4C)ccc3C#N)c2)CCCCN(C)C1=O (stereo in doubt)	4.5 nM	1.5 nM	720 nM	1900 nM	11 nM

Other lines, results leading:

IC50 [1]	IC50 [2]	EC50 [3]	EC50 [4]	EC50 [5]	SMILES
8.9 nM	1.9 nM	–	–	–	CCC1(c2cccc(Oc3cc(Cn4ccnc4)ccc3C#N)c2)CCCCN(C(C)=O)C1 (stereo unspecified)
8 nM	0.19 nM	–	–	–	CCC1(c2cccc(Oc3cc(C(N)c4cncn4C)ccc3C#N)c2)CCCCN(C)C1=O (stereo unspecified)
280 nM	100 nM	–	–	–	CCC1(c2cccc(Oc3cc(Cn4ccnc4)ccc3C#N)c2)CCCCNC1 (stereo unspecified)
7.2 nM	3 nM	–	–	–	CCC1(c2cccc(Oc3cc(Cn4ccnc4)ccc3C#N)c2)CCCCN(C)C1=O (racemic)
10000 nM	1800 nM	–	–	–	CCC1(c2cccc(Oc3cc(C(=O)c4cncn4C)ccc3C#N)c2)CCCCN(C)C1=O (stereo unspecified)
10 nM	0.6 nM	–	–	–	CCC1(c2cccc(Oc3cc(Cc4cncn4C)ccc3C#N)c2)CCCCN(C)C1=O (stereo unspecified)
5.8 nM	1.4 nM	–	–	–	CC[C@@]1(c2cccc(Oc3cc(Cn4ccnc4)ccc3C#N)c2)CCCCN(C)C1=O
17 nM	2 nM	–	–	–	CCC1(c2cccc(Oc3cc(C(O)c4cncn4C)ccc3C#N)c2)CCCCN(C)C1=O (stereo unspecified)
12 nM	13 nM	–	–	–	CCC1(c2cccc(Oc3cc(Cc4cnc[nH]4)ccc3C#N)c2)CCCCN(C)C1=O (stereo unspecified)
25 nM	5.3 nM	–	–	–	CC[C@]1(c2cccc(Oc3cc(Cn4ccnc4)ccc3C#N)c2)CCCCN(C)C1=O
560 nM	61 nM	–	–	–	CN1CCCCC(c2cccc(Oc3cc(Cn4ccnc4)ccc3C#N)c2)C1=O (stereo unspecified)
20 nM	1.3 nM	–	–	–	CCC1(c2cccc(Oc3cc(Cn4ccnc4)ccc3C#N)c2)CCCCNC1=O (stereo unspecified)

— ChEMBL document CHEMBL1145986, “Dual protein farnesyltransferase-geranylgeranyltransferase-I inhibitors as potential cancer chemotherapeutic agents” (J Med Chem, 2003)
